PubChem BioAssay
Active and inactive are the calls of the source.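 The calls were made as follows, unless noted: active = viability at or under a set limit in both replicates, limit being median viability minus 3 SD (cut at about 48% in these data, passing the limit was not always enough); inconclusive = at or under the limit in just one replicate; inactive = at or above the limit in both replicates.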

Legend:
[1] = reduced viability of SK-BR-3 breast cancer cells – cell-based, 24 h, human, pilot screen (AID 572;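 active = viability at or below 10% of carrier control in both of two separate runs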;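 also: compound exposure lasted between 18 and 24 h rather than exactly 24 h; 100% = carrier-treated control wells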); conditions: SK-BR-3 viability, CellTiter-Glo luminescence, at 10 µM, stronger effect = lower value
[2] = HUVEC growth inhibition – cell-based, human, primary screen (AID 575;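 active = viability at or below 30% in both replicate assays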;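 also: 100% = median of untreated cell wells with 0.1% DMSO on each plate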); conditions: HUVEC proliferation, CellTiter-Glo luminescence, 72 h; at 10 µM; stronger effect = lower value
Summary of the method: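 Test system: primary human umbilical vein endothelial cells. Quantity: 1250 cells/well. Compound: single 10 µM dose, 0.1% DMSO, from 5x medium stock. Timing: 72 h treatment at 37 °C. Detection: ATP-based CellTiter-Glo luminescent read. Benchmarks: vehicle and MePR control wells. Format: 384-well plates coated with collagen.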

[3] = H69AR cell proliferation blockers – human, duplicate replicates, primary screen (AID 580); conditions: H69AR lung tumor cells viability, ATP luminescence, 72 h; at 10 µM; stronger effect = lower value;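 also: 100% = mean luminescence of untreated wells and 0% = no signal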
[4] = MRP1 drug-resistance reversers in H69AR cells – cell-based, doxorubicin co-treatment, pilot screen (AID 601;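 active = viability loss from added drug above about 55%, and viability with drug at most 40%, in both replicates, limit read from the data, passing the limit was not always enough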); conditions: CellTiter-Glo, 72 h, at 10 µM; for differential viability (reversal): stronger effect = higher value
[5] = yeast transport mutant growth inhibition pilot in 384-well plates, post-Golgi transport modulator project (AID 636; in the data active = inhibition above about 31%); conditions: absorbance 615 nm, about 18 h, stronger effect = higher value
[6] = growth suppression of yeast trafficking mutant, preliminary HTS, modulators of trafficking downstream of Golgi apparatus project, 1536-format plate, OD 615 nm (AID 637; in the data active = inhibition above about 30%); conditions: yeast transport mutant growth, absorbance 615 nm, 18 h; stronger effect = higher value
[7] = H69AR cells + 2 uM doxorubicin, measured here: viability with 2 uM doxorubicin, stronger effect = lower value
[8] = H69AR cells, compound alone cytotoxicity

Row | Structure (SMILES) | viability [1] | viability [2] | viability [3] | differential viability (reversal) ([4]; H69AR cells + 2 uM doxorubicin) | viability [4, 7] | viability [4, 8] | inhibition [5] | inhibition [6]
1 | COc1ccc(C(O)C(CN2CCOCC2)c2ccccc2)cc1F (centres undefined) | 107% (inactive) | 109% (inactive) | 103% (inactive) | 4.89% (inactive) | 97.8% | 103% | -0.26% (inactive) | 1.64% (inactive)
2 | Cc1[nH]c(C(=O)N2CCCCC2)c(C)c1C(=O)NC1CCCCC1 | 88% (inactive) | 92.4% (inactive) | 103% (inactive) | 18.4% (inactive) | 84.4% | 103% | 1.43% (inactive) | 0.66% (inactive)
3 | NC(=O)c1c(NC(=O)Cc2cccs2)sc2c1CCC2 | 103% (inactive) | 97.3% (inactive) | 94.3% (inactive) | 3.05% (inactive) | 91.3% | 94.3% | -0.27% (inactive) | -6.94% (inactive)
4 | CCN1C(=O)/C(=C/N(C)c2ccccc2)OC1=S | 97% (inactive) | 91.5% (inactive) | 93.7% (inactive) | -0.96% (inactive) | 94.7% | 93.7% | -2.6% (inactive) | 8.18% (inactive)
5 | O=C(c1ccc(F)cc1)C1CCN(CCn2c(=O)[nH]c3ccccc3c2=O)CC1 | 94% (inactive) | 89.5% (inactive) | 96.2% (inactive) | 1.93% (inactive) | 94.3% | 96.2% | -2.73% (inactive) | 1.33% (inactive)
6 | Cc1nn(C)cc1C1C2=C(CC(C)(C)CC2=O)OC2=C1C(=O)CC(C)(C)C2 | 74% (inactive) | 110% (inactive) | 89.8% (inactive) | -5.79% (inactive) | 95.6% | 89.8% | -6.62% (inactive) | 0.18% (inactive)
7 | CCc1ccccc1NC(=O)C(CC)Sc1nc2cc3c(cc2c(=O)n1Cc1ccco1)OCO3 (centres undefined) | 95.5% (inactive) | 62.6% (inactive) | 28.3% (active) | 13.2% (inactive) | 15.1% | 28.3% | -3.47% (inactive) | 2.74% (inactive)
8 | CCOC(=O)N1CCC(NC(=O)Cc2ccc(-n3c(=O)[nH]c4ccccc4c3=O)cc2)CC1 | 103% (inactive) | 97.6% (inactive) | 96.4% (inactive) | 7.9% (inactive) | 88.5% | 96.4% | -5.06% (inactive) | 0% (inactive)
9 | Cn1c(=O)c2c(nc(Br)n2CCSc2nnnn2-c2ccccc2)n(C)c1=O | 76% (inactive) | 105% (inactive) | 80.4% (inactive) | -14.9% (inactive) | 95.3% | 80.4% | -4.59% (inactive) | -7.27% (inactive)
10 | COc1cccc(Nc2nnc(SCC(=O)N3CC(C)OC(C)C3)s2)c1 (centres undefined) | 92% (inactive) | 75.3% (inactive) | 102% (inactive) | 2.69% (inactive) | 99.1% | 102% | -2.4% (inactive) | -0.36% (inactive)
11 | O=C(Nc1ccccc1C(=O)N1CCOCC1)c1cccc(S(=O)(=O)N2CCCC2)c1 | 112% (inactive) | 92.3% (inactive) | 88.2% (inactive) | -1.19% (inactive) | 89.3% | 88.2% | -2.08% (inactive) | 0.49% (inactive)
12 | COCCCN(Cc1ccccn1)S(=O)(=O)Cc1ccccc1 | 130% (inactive) | 83.5% (inactive) | 105% (inactive) | 17.9% (inactive) | 86.7% | 105% | -4.11% (inactive) | -9.68% (inactive)
13 | COc1ccc(C2C(C(=O)c3sc(C)nc3C)=C(O)C(=O)N2CCN(C)C)cc1 (centres undefined) | 106% (inactive) | 106% (inactive) | 93.1% (inactive) | 12.4% (inactive) | 80.7% | 93.1% | -8% (inactive) | 4.36% (inactive)
14 | COc1ccc(CCN2C(=O)CC(N3CCN(S(=O)(=O)c4ccccc4)CC3)C2=O)cc1 (centres undefined) | 103% (inactive) | 107% (inactive) | 96.7% (inactive) | -9.06% (inactive) | 106% | 96.7% | 2.05% (inactive) | -0.36% (inactive)
15 | NS(=O)(=O)c1cc2c(cc1C(F)(F)F)NCNS2(=O)=O | 100% (inactive) | 91% (inactive) | 109% (inactive) | 8.31% (inactive) | 101% | 109% | 1.17% (inactive) | 3.33% (inactive)
16 | CCOC(=O)c1cnc(SC2CC(=O)N(c3ccc(OC)c(OC)c3)C2=O)nc1N (centres undefined) | 121% (inactive) | 101% (inactive) | 111% (inactive) | 14% (inactive) | 96.8% | 111% | -0.55% (inactive) | 1.13% (inactive)
17 | O=C(CSc1nccn1Cc1ccccc1)Nc1nccs1 | 90% (inactive) | 98.6% (inactive) | 108% (inactive) | 6.88% (inactive) | 101% | 108% | -0.26% (inactive) | 1.48% (inactive)

Row | Structure (SMILES) | viability [1] | viability [2] | viability [3] | differential viability (reversal) ([4]; H69AR cells + 2 uM doxorubicin) | viability [4, 7] | viability [4, 8] | inhibition [5] | inhibition [6]
18 | O=C(CN1CCN(c2ccccn2)CC1)N1c2ccccc2CCc2ccccc21 | 95% (inactive) | 88.1% (inactive) | 107% (inactive) | -0.175% (inactive) | 108% | 107% | -6.08% (inactive) | -0.55% (inactive)
19 | Nc1nc2c(ncn2COCCO)c(=O)[nH]1 | 97% (inactive) | 86.9% (inactive) | 98.9% (inactive) | 3.38% (inactive) | 95.5% | 98.9% | 0.65% (inactive) | 3% (inactive)
20 | COc1ccc(C(c2nnnn2C2CCCC2)N2CCC(C)CC2)c(OC)c1 (centres undefined) | 154% (inactive) | 91.4% (inactive) | 87.8% (inactive) | -8.92% (inactive) | 96.7% | 87.8% | -0.26% (inactive) | -3.28% (inactive)
21 | O=C(c1ccco1)N1CCN(c2nc(C(F)(F)F)nc3c2nnn3Cc2ccccc2)CC1 | 133% (inactive) | 69.2% (inactive) | 73.3% (inactive) | -2.53% (inactive) | 75.8% | 73.3% | -9.45% (inactive) | -0.16% (inactive)
22 | COc1ccc(-c2nnn(CC(=O)c3ccc4c(c3)OCCO4)n2)cc1OC | 92% (inactive) | 73.8% (inactive) | 81.5% (inactive) | 7.78% (inactive) | 73.7% | 81.5% | -7.26% (inactive) | 0% (inactive)
23 | COCCn1nnnc1C(c1ccccc1OC)N1CCc2ccccc2C1 (centres undefined) | 119% (inactive) | 103% (inactive) | 82.1% (inactive) | -6.74% (inactive) | 88.8% | 82.1% | -8.24% (inactive) | -6.36% (inactive)
24 | CCCC1(C(=O)OC)NC(c2cc(OC)c(OC)c(OC)c2)C2C(=O)N(CC)C(=O)C21 (centres undefined) | 67% (inactive) | 98.3% (inactive) | 88.9% (inactive) | -1.5% (inactive) | 90.4% | 88.9% | -4.93% (inactive) | 21.4% (inactive)
25 | Cc1nc2ccc(S(=O)(=O)NCC(=O)N3CCc4ccccc4C3)cc2s1 | 87% (inactive) | 106% (inactive) | 93.5% (inactive) | 6.91% (inactive) | 86.6% | 93.5% | 2.47% (inactive) | 3.11% (inactive)
26 | Cc1[nH]nc(N=CC2=C(O)CC(C)(C)CC2=O)c1-c1ccccc1 | 85% (inactive) | 100% (inactive) | 88.6% (inactive) | -6.69% (inactive) | 95.3% | 88.6% | -0.95% (inactive) | 1.09% (inactive)
27 | Cc1c(C(=O)NCc2ccoc2)oc2ccc3c(c12)C(=O)CC(C)(C)O3 | 129% (inactive) | 75.1% (inactive) | 76.2% (inactive) | -2.74% (inactive) | 78.9% | 76.2% | -0.52% (inactive) | 3.77% (inactive)
28 | O=C(Nc1ccc2c(c1)OCO2)N1CCN(c2ncccn2)CC1 | 126% (inactive) | 106% (inactive) | 85.5% (inactive) | -22.1% (inactive) | 108% | 85.5% | -8.49% (inactive) | -1.64% (inactive)
29 | O=C(Cc1cccs1)N(c1ccccc1)C1C=CS(=O)(=O)C1 (centres undefined) | 118% (inactive) | 107% (inactive) | 106% (inactive) | 28.9% (inactive) | 76.7% | 106% | -3.07% (inactive) | -1.64% (inactive)
30 | O=C(CN(c1ccc(F)cc1)S(=O)(=O)c1ccc2c(c1)OCCO2)Nc1cccnc1 | 77% (inactive) | 89.5% (inactive) | 100% (inactive) | -0.85% (inactive) | 101% | 100% | -8.77% (inactive) | -3.82% (inactive)
31 | O=C(NCc1cccnc1)c1cccc(C(F)(F)F)c1 | 87% (inactive) | 109% (inactive) | 112% (inactive) | 16% (inactive) | 95.7% | 112% | -5.34% (inactive) | 6.55% (inactive)
32 | CCOc1cccc(C(=O)N(Cc2ccco2)C2CCS(=O)(=O)C2)c1 (centres undefined) | 96% (inactive) | 109% (inactive) | 97.6% (inactive) | 8.11% (inactive) | 89.5% | 97.6% | -5.95% (inactive) | -1.09% (inactive)
33 | O=C(Nc1ccccc1)N(CCCN1CCOCC1)Cc1cc2cc3c(cc2[nH]c1=O)OCCO3 | 96% (inactive) | 82.3% (inactive) | 67.6% (inactive) | 2.71% (inactive) | 64.9% | 67.6% | 2.13% (inactive) | 3.45% (inactive)
